Compound activity: PubChem BioAssay, Broad Institute
Sampled rows, rich in hits. Any-hit rate of the full collection: about 2.9%.
SIRT5 inh: SIRT5 desuccinylase inhibitors, primary screen, biochemical, fluorescence imaging, single point, set 5 | NAD-dependent protein deacylase sirtuin-5, mitochondrial (Homo sapiens), Q9NXA8 | Purified SirT5, succinyl-peptide AMC, trypsin-coupled fluorescence | inhibition, % at 15 µM | actives 1.1% (n = 330,000); in the data active = inhibition above about 15%; inconclusive = no clear call, values can overlap the other calls
Target sequence (Q9NXA8 whole entry, looked up): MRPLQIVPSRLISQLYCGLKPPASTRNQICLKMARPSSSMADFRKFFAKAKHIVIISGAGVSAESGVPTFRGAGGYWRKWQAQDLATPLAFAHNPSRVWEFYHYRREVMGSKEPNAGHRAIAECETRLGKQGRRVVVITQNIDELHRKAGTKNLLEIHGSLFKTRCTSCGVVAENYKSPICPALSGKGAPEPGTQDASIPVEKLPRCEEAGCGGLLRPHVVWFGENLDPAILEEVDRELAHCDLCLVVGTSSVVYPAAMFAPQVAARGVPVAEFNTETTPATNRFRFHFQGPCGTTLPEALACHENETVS
ERAP1 HTS inh: human ERAP1 aminopeptidase inhibitors, primary screen, biochemical, single point, plate reader | Endoplasmic reticulum aminopeptidase 1 (Homo sapiens), Q9NZ08 | recombinant ERAP1, Leu-AMC fluorescence, 60 min | inhibition, % at 10.7 µM | actives 0.15% (n = 340,000) | AID 652197, 2013;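 active = mean replicate inhibition of at least 30%, or all replicates individually reaching that 30% level; inactive = mean below 30% and not every replicate reaching it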
S100A4 inh HTS: inhibitors of S100A4-myosin IIA peptide binding, primary screen, biochemical, fluorescence polarization, TAMRA-MyoIIA peptide | Protein S100-A4 (Homo sapiens), P26447 | AID 652163, 2013 | actives 0.14% (n = 360,000) | inhibition, % at 10.7 µM;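 active = mean inhibition of at least 70% across replicates, with every replicate also reaching that level; inconclusive = mean inhibition reaches 70% but some replicates fall short; inactive = mean inhibition below 70%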
Target sequence (P26447 whole entry, looked up): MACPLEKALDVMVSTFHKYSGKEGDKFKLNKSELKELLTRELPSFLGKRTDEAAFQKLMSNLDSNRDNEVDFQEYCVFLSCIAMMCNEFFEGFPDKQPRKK
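Test system – S100A4 monomer (human) · Compound – single-point compound testing · Schedule – 5 min incubation before reading · Probe or stimulus – TAMRA-labelled myosin IIA heavy-chain peptide probe, 5 nM · Benchmarks – neutral control DMSO, positive control TFP · Medium – Calcium-containing HEPES buffer, pH 7.2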
DENV2 CPE: inhibitors of DENV2 cytopathic effect, primary screen, cell-based, plate reader, single concentration; DENV2-infected cells, cytopathic effect rescue; CPE inhibition, % at 9.99 µM; actives 1.7% (n = 350,000); in the data active = CPE inhibition above about 20%, passing the limit was not always enough; inconclusive = no clear call, values can overlap the other calls; tested in BHK-21 cells
CAL PDZ FP-1: untagged CAL PDZ binding inhibitors, primary screen, biochemical, fluorescence polarization, HTS; Golgi-associated PDZ and coiled-coil motif-containing protein (Homo sapiens), Q9HD26; actives 0.92% (n = 300,000); purified CAL PDZ, TMR-peptide fluorescence polarization, 1 h; inhibition, % at 24.9 µM;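 active = mean inhibition of at least 30% with at least half of replicates also reaching 30%; inconclusive = no clear call, values can overlap the other calls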
CAL PDZ FP-2: CAL PDZ peptide-binding inhibitors, primary screen, biochemical, fluorescence polarization, Cer-tagged CAL PDZ, HTS | inhibition, % at 20 µM | actives 0.02% (n = 330,000) | purified CAL PDZ, TMR-peptide fluorescence polarization, 1 h | Golgi-associated PDZ and coiled-coil motif-containing protein (Homo sapiens), Q9HD26;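 active = highest replicate inhibition of at least 40%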
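Material – purified CerCALP PDZ construct · Detection – FP readout, S and P plane fluorescence · Measure – percent inhibition from loss of millipolarization · Controls – unlabelled peptide for full inhibition, DMSO wells as neutral · Probe or stimulus – TMR-labelled reporter peptide T*-PRC34 bound in PDZ groove · Times – 1 h at RT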
A number is an active result; – = inactive; ? = inconclusive; · = no result shown; + = active, no number.

SMILES | SIRT5 inh | ERAP1 HTS inh | S100A4 inh HTS | DENV2 CPE | CAL PDZ FP-1 | CAL PDZ FP-2
O=C(O)CSCC(=O)N(Cc1ccccc1)c1nc(-c2ccccc2)c(-c2ccccc2)s1 | 17 | – | – | ? | 44 | –
CO[C@@H]1CN(C)C(=O)c2cc(NC(=O)c3ccc(F)cc3)ccc2OC[C@H](C)N(C(=O)CN(C)C)C[C@@H]1C | – | – | – | – | · | ·
CC(C)NC(=O)Nc1ccc2c(c1)C(=O)N(C)[C@@H]1CC[C@H](CC(=O)NCC3CCCCC3)O[C@H]1CO2 | – | – | – | – | · | ·
COc1cccc(-c2ccc([C@H]3[C@H](CO)N4C(=O)CN(C(=O)C5CC5)C[C@@H]34)cc2)c1 | – | – | – | 29 | · | ·
C/C=C/c1ccc2c(c1)O[C@H](CN(C)C(=O)CN(C)C)[C@@H](C)CN([C@@H](C)CO)S2(=O)=O | – | – | – | – | · | ·
CC1=CC(=O)C2=C(C)CC[C@@H]3[C@H](OC(=O)[C@H]3C)[C@@H]12 | · | – | – | – | – | –
O=C(C[C@H]1CC[C@@H]2[C@H](COC[C@H](O)CN2C(=O)c2ccccc2)O1)Nc1ccc(-c2ccccc2)cc1 | – | – | – | 55 | · | ·
Cc1ccc(O)c(CNCCNCc2cc(C)ccc2O)c1 | – | – | – | – | – | –
CO[C@@H]1CN(C)C(=O)c2cc(NS(=O)(=O)c3ccccc3)ccc2OC[C@H](C)N(C)C[C@H]1C | – | – | – | 21 | · | ·
C[C@@H]1CN([C@H](C)CO)C(=O)c2cccc(NC(=O)c3ccncc3)c2O[C@@H]1CN(C)C(=O)Nc1ccccc1 | – | – | – | 54 | · | ·
COc1ccc(NC(=O)N(C)C[C@@H]2OCCCC[C@@H](C)Oc3ccc(NS(=O)(=O)c4ccc(Cl)cc4)cc3C(=O)N([C@@H](C)CO)C[C@@H]2C)cc1 | – | – | – | ? | · | ·
CCOc1cccc(CN2CCCC(CNC(=O)c3cccc(OC)c3OC)C2)c1 (centres undefined) | – | – | – | – | – | ·
O=C(Nc1ccc2ccccc2c1)c1cccc2ccccc12 | – | – | – | – | 70 | –
CC1(CNC(=O)C(=O)NCC2(C)CO2)CO1 (centres undefined) | · | – | – | – | 41 | –
C[C@@H]1CCCCO[C@@H](CN(C)S(=O)(=O)c2cccs2)[C@H](C)CN([C@H](C)CO)C(=O)c2cc(NC(=O)Nc3ccccc3)ccc2O1 | – | – | – | 60 | · | ·
CCCNC(=O)N(C)C[C@@H]1Oc2cc(C#CCC(C)C)ccc2S(=O)(=O)N([C@@H](C)CO)C[C@@H]1C | – | – | – | – | · | ·
O=C(COc1ccc(Br)cc1)Nc1ccc(C(=O)Nc2ccccc2C(=O)O)cc1 | – | – | – | – | – | –
COc1ccc(-c2nn(-c3ccccc3)cc2C(=O)O)cc1OC | – | – | – | – | – | –
C[C@H]1CN([C@@H](C)CO)C(=O)c2cccc(NC(=O)C3CCCCC3)c2O[C@@H]1CN(C)Cc1ccc(Oc2ccccc2)cc1 | – | – | – | – | · | ·
CC(C)C#Cc1ccc2c(c1)O[C@@H](CN(C)C(=O)c1cnccn1)[C@H](C)CN([C@H](C)CO)S2(=O)=O | – | – | – | – | · | ·
C[C@@H]1CCCCO[C@H](CN(C)C(=O)c2ccncc2)[C@H](C)CN([C@H](C)CO)C(=O)c2cc(NC(=O)CCC(F)(F)F)ccc2O1 | · | · | · | 74 | · | ·
COCCOC(=O)N1C(=O)[C@@]2(c3cc(C#Cc4ccc(OC)cc4)ccc31)[C@H](c1ccc(OCCO)cc1)N1[C@H](c3ccccc3)[C@H](c3ccccc3)OC(=O)[C@H]1[C@@H]2C(=O)N1CCN(c2ncccn2)CC1 | – | – | – | ? | · | ·
Cc1cc(N)n(-c2ccc(C)c(C)c2)n1 | – | – | – | – | – | –
O=C(Nc1ccc2c(c1)CCC2)c1ccccc1 | · | – | – | 45 | · | –
O=C(NCCN1CCCC1)[C@H]1N[C@H]2c3ccc(-c4ccccc4)c(=O)n3C[C@H]2[C@@H]1CO | – | – | – | 85 | · | ·
SMILES | SIRT5 inh | ERAP1 HTS inh | S100A4 inh HTS | DENV2 CPE | CAL PDZ FP-1 | CAL PDZ FP-2
Cc1noc(C)c1S(=O)(=O)Nc1ccc2c(c1)CC(=O)N([C@H](C)CO)C[C@@H](C)[C@@H](CN(C)C(=O)NC(C)C)O2 | – | – | – | 46 | · | ·
C/C=C/c1cnc2c(c1)C(=O)N([C@H](C)CO)C[C@@H](C)[C@@H](CN(C)C(=O)NC1CCCC1)O2 | – | – | – | – | · | ·
CCN1C(=O)[C@H]2[C@@H](c3ccc(-c4cccc(Cl)c4)cc3)N[C@@](CC(C)C)(C(=O)OC)[C@H]2C1=O | · | – | – | – | – | –
CO[C@H]1CN(C)C(=O)c2cc(NC(=O)c3ccc(Oc4ccccc4)cc3)ccc2OC[C@H](C)NC[C@@H]1C | – | – | – | – | · | ·
COc1cccc(-c2ccc3n(c2=O)C[C@@H]2[C@@H](CO)[C@H](C(=O)NC4CCC4)N[C@H]32)c1 | – | – | – | – | · | ·
COc1ccc(-n2c(SCC(=O)N3CCOCC3)nc(O)cc2=O)cc1 | – | – | – | – | – | –
CC(C)NC(=O)Nc1ccc2c(c1)C(=O)N([C@@H](C)CO)C[C@@H](C)[C@H](CN(C)C(=O)NC1CCCCC1)OCCCC[C@H](C)O2 | – | – | – | – | · | ·
COc1ccc2[nH]c(=O)c(CN(C(=O)c3cccnc3)c3ccc(C)cc3C)cc2c1 | – | – | – | – | 33.5 | –
COc1ccc(NC(=O)N(C)C[C@H]2OCc3ccccc3-c3ccccc3C(=O)N([C@@H](C)CO)C[C@H]2C)cc1 | – | – | – | – | · | ·
CCOC(=O)C1CCN(C(C(=O)NC2CCCCC2)c2ccc(OC)cc2)CC1 (centres undefined) | · | · | · | · | – | –
C[C@@H]1CN([C@@H](C)CO)C(=O)c2cc(NS(=O)(=O)c3ccc(F)cc3)ccc2O[C@@H](C)CCCCO[C@@H]1CN(C)C(=O)CCCN(C)C | – | – | – | 83 | · | ·
COc1ccc(C(=O)COC(=O)C2CCC(=O)N2)cc1 (centres undefined) | 17 | – | – | – | – | –
C[C@H](CO)N1C[C@H](C)[C@H](CN(C)C(=O)Nc2ccccc2)OCCCC[C@H](C)Oc2ccc(NS(=O)(=O)c3ccc(F)cc3)cc2C1=O | · | · | · | – | · | ·
CCNC(=O)[C@@H]1[C@@H](CO)[C@@H]2Cn3c(ccc(-c4ccccc4)c3=O)[C@@H]2N1CC | – | – | 78 | – | · | ·
C/C=C/c1ccc([C@@H]2[C@H]3CN(S(=O)(=O)c4ccc(F)cc4)CCCCN3[C@H]2CO)cc1 | 15.6 | – | – | – | · | ·
